Laboratory results taken from ChEMBL document CHEMBL4346709, “Design and Optimization Leading to an Orally Active TTK Protein Kinase Inhibitor with Robust Single Agent Efficacy” (J Med Chem, 2019).

Legend:
[1] = target: Mitogen-activated protein kinase 10 (Homo sapiens, UniProt P53779); test: Inhibition of recombinant human full length N-terminal GST-tagged JNK3 expressed in baculovirus expression system at 3 uM by Z'-LYTE assay relative to control
Outline: (§1)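 Kinase selectivity panel: single-point assessment at 3 µM, n=1.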

[2] = target: Mitogen-activated protein kinase 8 (Homo sapiens, UniProt P45983); test: Inhibition of recombinant human full length His-tagged JNK1 expressed in baculovirus expression system at 3 uM by Z'-LYTE assay relative to control; outline: as §1
Mitogen-activated protein kinase 8, sequence (P45983 whole entry): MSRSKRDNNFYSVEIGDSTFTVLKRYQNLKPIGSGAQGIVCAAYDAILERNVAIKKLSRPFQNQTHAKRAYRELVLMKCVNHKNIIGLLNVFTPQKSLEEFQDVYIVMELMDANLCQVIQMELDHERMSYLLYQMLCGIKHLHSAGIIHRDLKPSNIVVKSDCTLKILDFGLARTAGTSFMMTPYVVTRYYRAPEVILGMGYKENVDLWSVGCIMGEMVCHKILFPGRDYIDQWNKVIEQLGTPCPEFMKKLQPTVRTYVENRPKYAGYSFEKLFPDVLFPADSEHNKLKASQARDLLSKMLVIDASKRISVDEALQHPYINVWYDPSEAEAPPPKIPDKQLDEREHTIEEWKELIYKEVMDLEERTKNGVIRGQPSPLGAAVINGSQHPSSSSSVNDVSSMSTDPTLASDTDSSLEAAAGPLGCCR

[3] = target: T1, Dual specificity tyrosine-phosphorylation-regulated kinase 3 (Homo sapiens, UniProt O43781); test: Inhibition of recombinant human full length GST-tagged DYRK3 expressed in baculovirus expression system by Z'-LYTE assay
T1 sequence (O43781 whole entry): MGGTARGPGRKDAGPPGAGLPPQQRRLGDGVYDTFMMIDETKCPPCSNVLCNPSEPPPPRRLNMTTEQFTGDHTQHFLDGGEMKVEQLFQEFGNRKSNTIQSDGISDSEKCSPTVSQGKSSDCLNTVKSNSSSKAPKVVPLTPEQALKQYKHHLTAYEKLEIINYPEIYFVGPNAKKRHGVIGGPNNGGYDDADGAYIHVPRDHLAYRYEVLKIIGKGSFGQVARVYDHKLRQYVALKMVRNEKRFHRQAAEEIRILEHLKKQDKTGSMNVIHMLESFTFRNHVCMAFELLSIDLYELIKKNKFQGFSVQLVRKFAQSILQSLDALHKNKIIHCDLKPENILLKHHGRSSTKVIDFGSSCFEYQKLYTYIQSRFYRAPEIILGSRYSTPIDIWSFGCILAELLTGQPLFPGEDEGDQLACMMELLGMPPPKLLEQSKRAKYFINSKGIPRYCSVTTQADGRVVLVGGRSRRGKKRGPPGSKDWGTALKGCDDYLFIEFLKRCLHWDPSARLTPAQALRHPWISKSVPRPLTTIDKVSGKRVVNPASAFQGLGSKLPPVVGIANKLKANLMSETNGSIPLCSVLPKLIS

[4] = AUC in CB17 SCID mouse at 30 mg/kg, po; type: ADME, organism-based; conditions: in vivo
Outline: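 Oral PK in SCID mice at 30 mg/kg. Compound is formulated either in CMCT (0.5% CMC/0.25% tween-80) or in 5% TPGS, 10% captisol, 50 mM citrate buffer, depending on compound. Cmax and AUC are measured.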

[5] = target: Mitogen-activated protein kinase 9 (Homo sapiens, UniProt P45984); test: Inhibition of recombinant human full length His-tagged JNK2 expressed in baculovirus expression system by Z'-LYTE assay
Mitogen-activated protein kinase 9, sequence (P45984 whole entry): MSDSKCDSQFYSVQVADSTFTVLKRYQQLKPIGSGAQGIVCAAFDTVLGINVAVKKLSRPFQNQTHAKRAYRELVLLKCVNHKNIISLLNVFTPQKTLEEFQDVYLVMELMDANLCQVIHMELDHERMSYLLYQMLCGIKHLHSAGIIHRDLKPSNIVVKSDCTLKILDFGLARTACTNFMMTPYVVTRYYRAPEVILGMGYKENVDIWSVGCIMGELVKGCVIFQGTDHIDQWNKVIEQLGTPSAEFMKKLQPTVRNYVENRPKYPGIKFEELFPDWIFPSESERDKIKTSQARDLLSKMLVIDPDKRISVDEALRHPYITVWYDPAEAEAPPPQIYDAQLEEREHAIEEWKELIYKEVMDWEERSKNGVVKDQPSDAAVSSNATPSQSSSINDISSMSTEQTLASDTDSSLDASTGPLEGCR

[6] = target: T2, Dual specificity protein kinase TTK (Homo sapiens, UniProt P33981); test: Inhibition of TTK in human CAL51 cells assessed as decrease in phosphorylated KNL-1 T943 levels after 1 hr by Western blot analysis; type: cell-based
T2 sequence (P33981 whole entry): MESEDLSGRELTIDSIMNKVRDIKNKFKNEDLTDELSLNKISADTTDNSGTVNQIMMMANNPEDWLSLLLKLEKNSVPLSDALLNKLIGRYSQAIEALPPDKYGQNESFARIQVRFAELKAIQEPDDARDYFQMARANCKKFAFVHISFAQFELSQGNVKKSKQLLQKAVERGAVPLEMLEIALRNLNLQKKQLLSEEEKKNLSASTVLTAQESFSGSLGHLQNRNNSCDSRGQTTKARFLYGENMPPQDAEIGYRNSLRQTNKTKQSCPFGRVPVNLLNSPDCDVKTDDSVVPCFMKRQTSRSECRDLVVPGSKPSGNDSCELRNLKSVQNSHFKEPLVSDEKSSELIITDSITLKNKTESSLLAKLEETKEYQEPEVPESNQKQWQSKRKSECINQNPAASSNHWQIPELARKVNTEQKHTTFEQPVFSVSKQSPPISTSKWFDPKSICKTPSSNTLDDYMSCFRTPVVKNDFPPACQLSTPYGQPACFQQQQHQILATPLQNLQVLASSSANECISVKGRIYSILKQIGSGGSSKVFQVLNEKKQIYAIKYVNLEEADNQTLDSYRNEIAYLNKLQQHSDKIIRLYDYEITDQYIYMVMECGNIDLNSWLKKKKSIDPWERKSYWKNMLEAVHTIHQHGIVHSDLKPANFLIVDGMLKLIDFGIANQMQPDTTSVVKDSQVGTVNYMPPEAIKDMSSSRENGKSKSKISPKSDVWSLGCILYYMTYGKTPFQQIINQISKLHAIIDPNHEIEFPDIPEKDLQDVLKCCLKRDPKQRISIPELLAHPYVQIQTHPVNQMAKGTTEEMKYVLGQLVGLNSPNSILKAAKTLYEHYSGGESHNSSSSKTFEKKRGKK

[7] = target: T3, Testis-specific serine/threonine-protein kinase 1 (Homo sapiens, UniProt Q9BXA7); test: Inhibition of recombinant human full length His-tagged TSSK1 expressed in baculovirus expression system by Z'-LYTE assay
T3 sequence (Q9BXA7 whole entry): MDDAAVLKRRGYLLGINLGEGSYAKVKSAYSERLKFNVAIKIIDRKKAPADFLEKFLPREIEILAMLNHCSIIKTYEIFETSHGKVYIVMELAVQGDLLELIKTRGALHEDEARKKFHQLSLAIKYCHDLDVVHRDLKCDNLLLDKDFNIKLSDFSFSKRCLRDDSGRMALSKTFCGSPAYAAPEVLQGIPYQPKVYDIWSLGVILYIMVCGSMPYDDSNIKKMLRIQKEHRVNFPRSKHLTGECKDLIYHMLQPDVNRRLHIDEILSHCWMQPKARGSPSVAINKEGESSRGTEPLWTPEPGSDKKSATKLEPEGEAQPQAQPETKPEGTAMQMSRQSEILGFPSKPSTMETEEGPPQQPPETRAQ

[8] = target: T2, Dual specificity protein kinase TTK; test: Inhibition of Kinase Tracer 236 binding to recombinant human full-length GST-tagged TTk expressed in baculovirus expression system measured after 1 hr by LanthaScreen Eu--kinase binding assay
[9] = Toxicity in CB17 SCID mouse xenografted with human CAL51 cells assessed as loss of body weight at 30 mg/kg, po […] for 16 days and measured up to 31 days; type: organism-based; conditions: in vivo
Outline: (§2)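 Female CB17 SCID mice bearing subcutaneous CAL-51 xenografts (2×10^6 cells). Oral dosing once weekly at 30-120 mg/kg, or 30 mg/kg BID once weekly, for 16 days. Body weight loss tracked alongside tumour measurements, against vehicle.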

[10] = target: T4, Testis-specific serine/threonine-protein kinase 1 (Homo sapiens) (UniProt Q9BXA7); test: Inhibition of recombinant human full length His-tagged TSSK1 expressed in baculovirus expression system at 3 uM by Z'-LYTE assay relative to control; outline: as §1
T4 sequence (whole entry): T3 sequence (Q9BXA7 whole entry)

[11] = Toxicity in CB17 SCID mouse xenografted with human CAL51 cells assessed as loss of body weight at 30 to 120 mg/kg, po administered every seven days for 16 days and measured up to 31 days; type: organism-based; conditions: in vivo; outline: as §2
Homo sapiens = organism: Homo sapiens; test: Selectivity ratio of IC50 for recombinant human GST-tagged LRRK2 catalytic domain (970 to 2527 residues) expressed in baculovirus expression system to IC50 for inhibition of Kinase Tracer 236 binding to recombinant human full-length GST-tagged TTk expressed in baculovirus expression system

Mitogen-activated protein kinase 10, sequence (P53779 whole entry): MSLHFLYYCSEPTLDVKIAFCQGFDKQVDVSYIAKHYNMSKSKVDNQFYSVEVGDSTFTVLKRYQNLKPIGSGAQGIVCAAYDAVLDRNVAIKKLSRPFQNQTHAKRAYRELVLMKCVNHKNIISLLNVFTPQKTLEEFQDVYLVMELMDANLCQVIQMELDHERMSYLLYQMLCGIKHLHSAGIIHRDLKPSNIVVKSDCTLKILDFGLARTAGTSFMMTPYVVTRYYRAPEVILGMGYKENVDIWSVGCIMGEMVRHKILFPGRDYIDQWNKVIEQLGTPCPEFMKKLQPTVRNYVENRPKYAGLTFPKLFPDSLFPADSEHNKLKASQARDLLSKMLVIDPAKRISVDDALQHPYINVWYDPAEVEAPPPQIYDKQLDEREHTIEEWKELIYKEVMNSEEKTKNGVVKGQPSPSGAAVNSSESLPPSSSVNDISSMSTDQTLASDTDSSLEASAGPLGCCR

With `C[C@@H](Oc1cc(C(=O)N(C)C)ccc1Nc1nc(O[C@H]2CC[C@@](C)(O)CC2)c2c(Cl)c[nH]c2n1)C(F)(F)F` as the compound, how does the inhibition [1] read?
Its inhibition is > 80%.

And the inhibition [2]?
The inhibition was > 80%.

What about the IC50 [3] of the same compound?
Its IC50 is 0.104 nM.

What about the AUC [4] of the same compound?
The AUC was 22.5 µM·h.

And the IC50 [5]?
The IC50 was 0.059 nM.

What about the IC50 [6] of the same compound?
The IC50 was 30 nM.

What about the IC50 [7] of the same compound?
Its IC50 is 0.217 nM.

And the IC50 [8]?
The IC50 was 0.7 nM.

And the Activity [9]?
The Activity was “Non-Toxic”.

What about the inhibition [10] of the same compound?
The inhibition was > 80%.

What about the Activity [11] of the same compound?
The Activity was “Non-Toxic”.

What about the Ratio IC50 (Homo sapiens) of the same compound?
Its Ratio IC50 is < 100.
